Assay outcomes from PubChem BioAssay.
Kir21 block – inhibitors of mouse Kir2.1 inward-rectifier potassium channel. HEK293-Kir2.1, FluxOR thallium flux fluorescence; stronger effect = lower value. actives 0.85% (n = 310,000). B-score at 10 µM;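 active = fluorescence ratio B-score at or below minus 3 SD of library scores, with starting-brightness B-score within 2 SD, cut at about -4.2 in these data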;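 note: channel flux triggered by added potassium and thallium sulfate stimulus; B-score of peak minus minimum fluorescence over baseline after thallium stimulus; more negative B-score means stronger Kir2.1 block with less thallium influx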
KCNQ1 pot – human KCNQ1 channel potentiation or activation | P51787 | CHO-K1 KCNQ1, thallium flux FluxOR fluorescence; stronger effect = higher value | B-score at 10 µM | actives 0.35% (n = 310,000);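 active = fluorescence ratio B-score, a plate-corrected score, at least three library SD, with initial intensity B-score within 5 SD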
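assay system = CHO-K1 cells stably expressing KCNQ1 | medium = assay buffer, equal DMSO in all wells | timing = 37 °C overnight plating, 90-min dark dye load, 20-min compound pretreatment | measured by = kinetic FluxOR thallium fluorescence, 10-s 1-Hz baseline, 110-s post-stimulus read | measure = fluorescence change relative to baseline, converted to B score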
KCNQ1 block – inhibitors of human KCNQ1 potassium channel. actives 1.3% (n = 310,000). P51787. CHO-K1 KCNQ1, FluxOR thallium flux fluorescence; stronger effect = higher value. B-score at 10 µM;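 active = compounds whose thallium flux B-score, printed positive for inhibition, exceeds three library SD while starting fluorescence stays within three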;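 note: channel opened by potassium depolarization with thallium stimulus after 20 min compound exposure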
hERG rescue – hERG (human) protection from proarrhythmic block | Q12809 | CHO-hERG, FluxOR thallium flux, dofetilide IC70 present | activation (rescue from dofetilide block), less the hit threshold, % at 10 µM | actives 0.51% (n = 310,000) | AID 1511;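 active = activation above the mean of controls blocked by dofetilide plus 5 SD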;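 note: thallium influx through hERG after potassium depolarization seen as dye fluorescence rise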
KCNK9 inh – blocks the human KCNK9 two-pore domain potassium channel. Q9NPC2. HEK293 KCNK9, FluxOR thallium flux fluorescence; stronger effect = lower value. B-score at 10 µM. actives 1.2% (n = 310,000);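 active = ratio B-score over 3 SD below the library mean, with starting fluorescence within 5 SD of its mean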;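 note: negative B-score means less thallium flux so channel inhibition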
Target sequence (Q9NPC2 whole entry, looked up, the tested form may be a part): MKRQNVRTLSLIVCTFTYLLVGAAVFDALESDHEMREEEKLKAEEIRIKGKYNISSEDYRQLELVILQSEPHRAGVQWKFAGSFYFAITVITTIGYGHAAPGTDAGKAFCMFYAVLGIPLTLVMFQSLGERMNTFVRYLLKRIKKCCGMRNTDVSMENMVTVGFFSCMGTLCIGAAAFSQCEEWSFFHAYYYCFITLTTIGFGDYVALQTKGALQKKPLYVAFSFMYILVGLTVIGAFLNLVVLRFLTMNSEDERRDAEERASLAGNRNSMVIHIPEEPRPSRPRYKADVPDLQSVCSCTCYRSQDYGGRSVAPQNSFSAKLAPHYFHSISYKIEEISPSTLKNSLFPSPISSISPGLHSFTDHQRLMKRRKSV
KCNK3 block – human KCNK3 channel inhibition, primary screen; O14649; CHO-KCNK3 thallium flux, FluxOR fluorescence; stronger effect = lower value; B-score at 10 µM; actives 0.84% (n = 340,000);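 active = B-score under library mean minus 4 SD, starting fluorescence ratio at most library mean plus 5 SD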;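 note: more negative B-score means stronger inhibition of thallium flux through KCNK3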
* = called active by the depositor; i = inactive; · = no result given. An excerpt weighted towards active compounds, which were near 3.8% of everything screened.

SMILES | Kir21 block | KCNQ1 pot | KCNQ1 block | hERG rescue | KCNK9 inh | KCNK3 block
CCn1c2ccccc2c2cc(/C=N/NC(=O)c3ccc(O)cc3)ccc21 | -4.43* | i | i | -9.3 | i | i
CCN(C(=O)COC(=O)c1ccccc1Nc1ccccc1)c1c(N)n(Cc2ccccc2)c(=O)[nH]c1=O | · | · | · | · | · | i
CC(C)c1cc(=O)oc2c3c4c(cc12)CCCN4CCC3 | -0.93 | i | i | -12.8 | i | i
COc1cc2c(cc1OC)C(c1ccc(Br)cc1)CC(=O)N2 (stereo not given) | 0.74 | i | i | -9.1 | i | i
CCOC(=O)N1CCN(S(=O)(=O)c2ccc3c(c2)NC(=O)CO3)CC1 | · | · | · | · | · | i
O=C(Cc1ccc(NC(=O)C2CCN(C(=O)C3CCCC3)CC2)cc1)Nc1cccc(C(=O)N2CCCCC2)c1 | · | · | · | · | · | i
CC(C)(C)c1ccc(-c2cn(-c3ccc(Br)cc3)c3[n+]2CCCS3)cc1 | -1.31 | i | 7* | -31.0 | i | i
COc1cc(/C=C2/C(=O)N(c3cccc(Br)c3)N=C2C)cc(OC)c1O | 1.34 | i | 8* | -7.8 | i | i
COc1cc2cc(C(c3nnnn3C3CCCC3)N3CCc4ccccc43)c(=O)[nH]c2cc1OC (stereo not given) | -1.13 | i | i | -6.3 | i | i
CCCCCn1c(=O)[nH]c2cc(C(=O)NCCCN3CCCCC3CC)ccc2c1=O (stereo not given) | -0.22 | i | i | -10.4 | i | i
O=C1ON=C(c2ccccc2)/C1=C/c1ccc(O)c(O)c1 | -5.22* | i | i | -15.7 | i | i
CCOC(=O)c1sc(NC(=O)c2cc(-c3ccc(C)cc3)nc3ccccc23)c(C#N)c1C | -1.21 | i | 7* | -18.8 | i | i
Cc1ccc(-c2nnc(COC(=O)c3cccs3)o2)cc1 | -0.19 | i | i | -7.4 | i | i
CC(C)(C)NC(=O)COc1ccc2oc3c(c2c1)CCCC3 | -0.76 | i | i | -8.7 | i | i
CCOc1ccccc1N(CC(=O)Nc1ccccc1C(=O)N1CCCC1)S(C)(=O)=O | -0.48 | i | i | -13.1 | i | i
Cc1ccc(Cl)cc1-n1c(SCC(=O)NCCC2=CCCCC2)nc2n[nH]c(C)c2c1=N | 0.15 | i | i | -12.3 | -7.23* | i
Cc1ccc(NNC(=O)C(O)(c2cccc(C(F)(F)F)c2)c2cccc(C(F)(F)F)c2)cc1 | -0.88 | i | i | -13.5 | i | i
c1ccc(-c2ncnc3ccccc23)cc1 | · | · | · | · | · | i
CCC(CC)c1nnc(NC(=O)C2CSC3(C)CCC(=O)N23)s1 (stereo not given) | 1.92 | i | i | -12.1 | i | i
Cc1cc(Nc2ccccc2)nn1C(=O)c1ccccc1 | 0.11 | i | i | -3.3 | i | i
CCCc1cc(=O)n2[nH]cc(-c3ccc(Cl)cc3)c2n1 | -0.18 | 10* | i | 2.6 | i | i
COc1ccc(C)cc1NC(=O)c1cccc(-c2ccc(OC(C)=O)cc2)c1 | -0.85 | i | i | -6.3 | -8.07* | i
O=C1OCCC1Sc1nc2ccccc2c(=O)n1Cc1ccc(F)cc1 (stereo not given) | 0.55 | 11* | i | 9.9* | i | i
COc1ccc(-c2csc(=Nc3c(C)n(C)n(-c4ccccc4)c3=O)n2C(C)(C)C)cc1 | -0.84 | i | i | 5.1* | i | i
CCCc1cc(=O)n2[nH]c(-c3ccc(OC)cc3)nc2n1 | -1.3 | i | i | -5.8 | -7.78* | i
SMILES | Kir21 block | KCNQ1 pot | KCNQ1 block | hERG rescue | KCNK9 inh | KCNK3 block
N#CC1(CCCN2CCCCC2)c2ccccc2CCc2ccccc21 | -5.61* | i | i | -11.1 | i | i
N/C(Cc1ccc(Cl)cc1)=N\OC(=O)c1cccc2ccccc12 | -0.21 | i | i | -2.6 | -14.5* | i
O=C(CCCn1nnnc1CN1CCOCC1)N1CCN(c2ccccc2F)CC1 | 0.8 | 8* | i | -8.6 | i | i
CC(C)CC(NC(=O)c1ccc(Cl)cc1)C(=O)OCC(=O)c1ccc2c(c1)NC(=O)CO2 (stereo not given) | -0.88 | 13* | i | -6.9 | i | i
CNC(=O)c1sccc1SCc1ccc(Cl)cc1Cl | -5.22* | i | i | -13.2 | i | i
C=CCc1ccc(OCCN2CCc3ccccc3C2)c(OC)c1 | -10.2* | i | i | -12.0 | i | i
CCC(C)NC(=O)C1CCC(CNS(=O)(=O)c2cccc3nsnc23)CC1 (stereo not given) | -0.61 | i | i | -8.2 | i | i
O=C(CNC(=O)c1ccco1)OCc1ccccc1F | · | · | · | · | · | i
CCN=C1S/C(=C\c2ccc(O)c(OCC)c2)C(=O)N1CC | -5.73* | i | i | -17.1 | i | i
COc1ccc(-c2nn(-c3ccccc3)cc2/C=C/C(=O)N(C)CC(=O)Nc2cccc(F)c2)cc1OC | · | · | · | · | · | -10.4*
Cn1nc(C(F)(F)F)c2cc(NC(=O)OCc3ccc(C(C)(C)C)cc3)sc21 | 0.55 | i | 7* | -12.4 | i | i
Cc1ccc2nc(NCCO)nc(-c3ccccc3)c2c1 | -1.06 | i | i | -12.7 | i | i
CC(C)C(=O)NC(Nc1ccccc1F)C(Cl)(Cl)Cl (stereo not given) | -4.51* | i | i | -2.2 | i | i
O=C(NCc1ccccc1)C(c1ccco1)N(C(=O)c1csnn1)c1ccccc1 (stereo not given) | 0.09 | i | i | -6.0 | i | i
Cc1onc(-c2ccccc2Cl)c1C(=O)Nc1nnc(-c2ccc(F)cc2)s1 | 0.81 | i | i | -7.9 | i | i
CCC(Cc1ccccc1)NC(=O)CCn1cccc1 (stereo not given) | -0.52 | i | i | -11.8 | i | i
COC(=O)c1cc(CSC(=N)N)ccc1OCCC(C)C | -9.47* | i | i | -9.5 | i | i
O=C(COc1ccccc1)N(Cc1nnc(-c2ccccc2Cl)o1)C1CC1 | -2.15 | i | i | -16.2 | i | i
Cc1cccc(NC(=S)NC(=O)C(c2ccccc2)c2ccccc2)n1 | 1.8 | i | i | -6.2 | i | i
Cn1c(=O)c([N+](=O)[O-])c(Cl)c2ccccc21 | -1.66 | i | 9* | -30.0 | i | i
CCOc1ccc(/C=C/C(=O)c2cc(Br)ccc(=O)c2O)cc1 | · | · | · | · | · | i
CCOCCc1c(O)nc(SC)[nH]c1=O | -9.33e-16 | 8* | i | 0.3 | i | i
CC(C)CC(=O)NC(Nc1ccccc1F)C(Cl)(Cl)Cl (stereo not given) | -2.53 | i | i | -6.2 | i | i
CCN(C(=O)COC(=O)c1oc2ccccc2c1C)c1c(N)n(Cc2ccccc2)c(=O)[nH]c1=O | · | · | · | · | · | i
